# MEKK3 PB1 HTS = modulators (inhibitors or enhancers) of MEK5 binding to human MEKK3 PB1 domain | binding response (% of control), % at 10 µM | 290,000 tested, 1.4% active | Q99759 | bead-based flow cytometry, Alexa488-MEK5 binding to MEKK3; actives lie on both sides; 0 = blocked by unlabeled MEK5, 100 = vehicle | AID 1529;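 active = binding response more than 3 SD above or below the average of its plate-row segment, actives on both sides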;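 note: Alexa488 bead fluorescence after subtracting the streptavidin-only scavenger bead signal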
# Target sequence (Q99759 whole entry, looked up, the tested form may be a part): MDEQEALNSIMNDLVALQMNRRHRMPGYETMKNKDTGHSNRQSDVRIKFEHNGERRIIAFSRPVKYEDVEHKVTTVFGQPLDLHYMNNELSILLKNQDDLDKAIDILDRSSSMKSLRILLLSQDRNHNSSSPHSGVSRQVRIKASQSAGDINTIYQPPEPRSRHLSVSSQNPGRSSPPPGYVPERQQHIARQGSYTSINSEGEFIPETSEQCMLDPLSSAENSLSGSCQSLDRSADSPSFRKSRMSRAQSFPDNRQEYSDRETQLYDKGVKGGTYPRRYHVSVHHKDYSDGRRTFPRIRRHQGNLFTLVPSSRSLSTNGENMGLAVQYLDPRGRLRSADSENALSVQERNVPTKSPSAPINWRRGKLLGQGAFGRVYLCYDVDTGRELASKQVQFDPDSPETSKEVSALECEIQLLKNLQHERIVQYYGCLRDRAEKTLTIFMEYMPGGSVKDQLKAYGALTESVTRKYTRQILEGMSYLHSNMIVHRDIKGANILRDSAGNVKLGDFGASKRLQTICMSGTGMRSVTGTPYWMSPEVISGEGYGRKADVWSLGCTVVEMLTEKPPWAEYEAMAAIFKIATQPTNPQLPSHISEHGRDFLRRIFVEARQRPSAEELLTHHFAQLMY
# ABCG2 inh = inhibitors of human ABCG2 transporter, ABCB1 counter-screen; Q9UNQ0; IgMXP3 cells, JC-1 efflux, flow cytometry; inhibition, % at 6.6 µM; 190,000 tested, 0.1% active; AID 1325;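 active = inhibition above 80%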
#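 Read-out basis: Efflux inhibition in percent versus controls | Test system: ABCG2 IgMXP3 and barcoded ABCB1 CCRF-Adr cell mix | Quantity: 3 million cells/mL in well | Schedule: 10 min at 25 °C | Control set: Nicardipine as high control, DMSO as low control | Reagent: JC-1 as fluorescent efflux pump substrate | Signal: Flow cytometry of retained JC-1 fluorescence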
# MEKK2 mut-MEK5 = signal of MEK5 binding to mutant human MEKK2 PB1 domain; bead flow cytometry, Alexa488-MEK5 binding to MEKK2 mutant; percent response, % at 10 µM; 290,000 tested, 0.35% active; AID 1530; in the data active = percent response above about 24%, passing the limit was not always enough
# ABCB1 inh = blocks JC-1 efflux by human ABCB1 transporter | CCRF-Adr cells, flow cytometry | inhibition, % at 6.6 µM | 190,000 tested, 0.067% active; in the data active = inhibition above about 40%;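 note: higher value means more JC-1 retained so stronger ABCB1 efflux block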
# MEKK2 WT-MEK5 = raises or lowers MEK5 binding to wildtype human MEKK2 PB1 domain; bead flow cytometry, Alexa488-MEK5 binding to MEKK2 WT; actives lie on both sides; binding response (% of control), % at 10 µM; 290,000 tested, 1.1% active; AID 1531; in the data active = binding response below about 67% or above about 130%
# WT yeast gro inh = growth inhibition of WT yeast, mitochondrial fusion screen | mitochondrial fusion phenotypic screen, WT strain | inhibition, % at 10 µM | 190,000 tested, 2.1% active | AID 1362; in the data active = inhibition above about 58%; tested in S. cerevisiae
# Numbers stand for hits; - = inactive; . = not tested or not shown; [ ] = another dose, or the depositor's remark. Hits are enriched below; roughly 3.5% of the tested compounds scored in any of these assays.
SMILES,MEKK3 PB1 HTS,ABCG2 inh,MEKK2 mut-MEK5,ABCB1 inh,MEKK2 WT-MEK5,WT yeast gro inh
CCOC(=O)c1nn(-c2ccc(C)cc2)cc1C(=O)c1ccccc1,-,-,-,-,-,-
COc1ccc(NC(=S)Nc2cccc(S(=O)(=O)N3CCCCC3)c2)cc1,-,-,-,-,-,-
Cc1ccc(NC2=CC(=O)C(=O)c3ccccc32)cc1,-,-,-,-,-,65
COCC(C)NC(=S)NCCc1ccc(Cl)cc1Cl (configuration not stated),-,-,-,-,-,61
O=c1[nH]c(SCc2ccc(Cl)cc2)nc2ccccc12,-,-,-,-,-,-
CCC1(c2ccc(Cl)cc2)NC(=S)N(c2ccc(C)cc2)N1 (configuration not stated),-,-,-,-,-,67.8
O=c1cc(/C=C/c2ccccc2)oc2c1ccc1ccccc12,-,-,-,-,-,81
CC(Cl)C(=O)NNc1cccc(Cl)n1 (configuration not stated),-,-,-,-,-,58
Cc1cc(C)c(C)c(OCCCOc2cccc3cccnc23)c1,-,-,-,-,-,89
CN1CC(=O)Nc2ccc(F)cc2C1=O,.,-,.,-,.,60
CS(=O)(=O)N(CC(=O)Nc1cccc(Br)c1)Cc1ccccc1,-,.,-,.,-,.
C/C(=N\NC(=O)COc1ccccc1-c1ccccc1)c1ccccn1,-,-,-,-,-,72
Cc1cccc(C)c1NC(=S)NCCSc1ccc(Cl)cc1,-,-,-,-,-,80.5
Cc1ccc2nc(N(CCCN(C)C)C(=O)c3ccc(S(=O)(=O)N4CCCCCC4)cc3)sc2c1,-,.,28,.,171,.
Fc1cccc(-c2cc3nc(-c4ccccc4)cc(N4CCC5(CC4)OCCO5)n3n2)c1,-,-,-,-,-,-
Cc1ccc(C)c(NC(=S)Nc2ncccc2C)c1,-,-,-,-,-,68
COc1ccc(C(=O)c2cc([N+](=O)[O-])ccc2N2CCCC2)cc1,132,-,-,-,-,-
CCN(CC)CCNC(=O)c1cn(-c2ccccc2)nc1-c1cccs1,.,-,.,-,.,.
Cc1ccccc1NC(=S)NCCC(c1ccccc1)c1ccccc1,-,-,-,-,-,79
O=C1C2CCCN2c2ccc(S(=O)(=O)N3CCOCC3)cc2N1Cc1cccc(C(F)(F)F)c1 (configuration not stated),-,-,-,-,-8.0,-
O=C(Nc1ccccc1F)C1CC1c1ccccc1 (configuration not stated),-,-,-,-,-,-
COc1ccc2c(c1)/C(=N/OC(=O)c1cccs1)CCC2,-,-,-,-,-,71
O=C(C1CCC(CNS(=O)(=O)c2cccs2)CC1)N1CCN(c2ccc(F)cc2)CC1 (configuration not stated),77.0[inhibitor],.,-,.,-,.
Cc1ccc(NS(=O)(=O)c2ccc(C3CCCCC3)cc2)cc1,-,-,-,-,-,80.2
Cc1cccc(C)c1NC(=S)NCc1ccccc1,-,-,-,-,-,-
SMILES,MEKK3 PB1 HTS,ABCG2 inh,MEKK2 mut-MEK5,ABCB1 inh,MEKK2 WT-MEK5,WT yeast gro inh
COc1ccc(/C=N/Nc2ccc([N+](=O)[O-])cc2)cc1O,-,.,-,.,-,.
COCCN1CCN(c2cc(-c3ccccc3)nc3cc(-c4cccc(F)c4)nn23)CC1,-,-,-,-,-,77
Cc1ccc(Cn2nc3c(cc2=O)CCc2ccccc2-3)cc1,-,-,-,-,-,74
CCCCNC(=O)c1onc(CSc2cccc3ccccc23)c1C(=O)O,-,-,-,-,-,-
COc1ccc(-c2cc3nc(-c4ccccc4)cc(N4CCCC(O)C4)n3n2)cc1 (configuration not stated),-,-,-,-,-,68
Cc1cc(NC(=O)c2cccc(Oc3ccccc3)c2)n[nH]1,-,-,-,-,-,-
COc1cccc2sc(N(CCN(C)C)C(=O)c3ccc4c(c3)CCCC4)nc12,-,.,-,.,-,.
Clc1ccc2nc(-c3ccccn3)c(Nc3ccc4c(c3)OCO4)n2c1,-,-,-,-,-,72.9
O=C1NC[C@H](Cc2ccc(O)cc2)N(CC2CCCCC2)C1=O,-,.,-,.,-,.
CS(=O)(=O)Nc1cccc(C2=NN(C(=O)CCCC(=O)O)C(c3cccs3)C2)c1 (configuration not stated),-,.,-,.,-,.
O=C(NNC(=O)c1cc(-c2ccccc2)n(-c2ccccc2)n1)c1cccc([N+](=O)[O-])c1,-,-,-,-,-,-
O=C1CSC(=S)N1Cc1cccnc1,-,-,-,-,-3.0,-
COc1ccc(NC(=O)O/N=C2/CCCc3ccc(OC)cc32)cc1,-,-,-,-,-,-
O=C(NC1CCCCC1)N1CCSC1=Nc1ccccc1,-,-,-,-,-,59.9
Cc1cccc2c1-c1sc(C(=O)NCCCN3CCCC(C)C3)cc1CO2 (configuration not stated),-,.,24.0,.,171.0,.
Clc1ccc(-c2n[nH]c3c2CCC3)c(Cl)c1,-,-,-,-,-,68
O=[N+]([O-])c1cccc(C2NCC(c3ccccc3Cl)c3c2[nH]c2ccccc32)c1 (configuration not stated),-,-,-,-,-,70
CCn1c(CNC(=O)c2ccco2)nnc1SCC(=O)Nc1cc(C(F)(F)F)ccc1Cl,-,-,-,-,-,70
O=C(c1ccco1)N1N=C(c2ccc(Br)cc2)CC1(O)C(F)(F)F (configuration not stated),-,-,-,-,-,-
CCOC(=O)c1c(C)nc2c(c1-c1cc(OC)ccc1OC)C(=O)CC(C)(C)C2,-,.,-,.,-,.
O=C(O)CNC(=O)c1ccc(Oc2c(F)c(F)c(Oc3ccc(C(=O)NCC(=O)O)cc3)c(F)c2F)cc1,-,.,-,.,-,.
O=C1C=CC(=O)N1CCNc1ncc(C(F)(F)F)cc1Cl,-,-,-,-,-,97
CCOc1ccc(Br)cc1C1C(C(=O)OC)=C(N)Oc2cc(N(C)C)ccc21 (configuration not stated),-,-,-,-,-,58.6
COc1ccc(CCC(=O)Nc2ccc(Cn3ccnc3)cc2)cc1,-,.,-,.,-,.
O=C(COC(=O)Cc1c(Cl)cccc1Cl)Nc1ccccc1-c1ccccc1,-,-,-,-,-,80.6
COc1ccc(CNC(=O)C2CC(=O)N(c3ccc(OCC(=O)N4C(C)CCCC4C)cc3)C2)cc1 (configuration not stated),-,-,-,-,-,64.5
O=C(Nc1ccc(Cl)c(Cl)c1)c1ccc(Cn2cc(Cl)cn2)cc1,-,-,-,-,-,78.3
